Assay results as given in ChEMBL document CHEMBL1811814, “Synthesis and evaluation of indole, pyrazole, chromone and pyrimidine based conjugates for tumor growth inhibitory activities--development of highly efficacious cytotoxic agents” (Eur J Med Chem, 2010).

Experiments:
Type in all cases: functional
Set-up in all cases: scale not given: the % may be the effect or the level left
[1] = system: HL-60(TB); test: Growth inhibition of human HL-60(TB) cells assessed tumor cell growth at 10^-5 M
Method in brief: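 HL-60(TB), part of the 60-line panel, tested at a single concentration of 10^-5 M. The read-out is percent tumor cell growth relative to untreated growth.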

[2] = system: K562; test: Growth inhibition of human K562 cells assessed tumor cell growth at 10^-5 M
Method in brief: (§1)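 NCI 60-human-tumor-cell-line panel screen. Each compound was tested at a single concentration of 10^-5 M, and percent growth of tumor cells was recorded for each cell line. Growth inhibition was expressed from these percent-growth values.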

[3] = system: MOLT-4; test: Growth inhibition of human MOLT4 cells assessed tumor cell growth at 10^-5 M; method in brief: as §1
[4] = Growth inhibition of human […] cells assessed tumor cell growth at 10^-5 M; method in brief: as §1
[5] = system: SR; test: Growth inhibition of human SR cells assessed tumor cell growth at 10^-5 M
Method in brief: (§2)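 Single-dose screen at 10^-5 M across the 60 human tumor cell line panel, run to NCI standards. The value is the percent growth of each cell line in the presence of compound. Compounds active at this dose moved on to five-concentration testing (10^-4 to 10^-8 M).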

[6] = system: A549; test: Growth inhibition of human A549 cells assessed tumor cell growth at 10^-5 M; method in brief: as §1
[7] = system: EKVX; test: Growth inhibition of human EKVX cells assessed tumor cell growth at 10^-5 M; method in brief: as §1
[8] = system: HOP-62; test: Growth inhibition of human HOP62 cells assessed tumor cell growth at 10^-5 M; method in brief: as §1
[9] = system: NCI-H226; test: Growth inhibition of human NCI-H226 cells assessed tumor cell growth at 10^-5 M; method in brief: as §1
[10] = system: NCI-H23; test: Growth inhibition of human NCI-H23 cells assessed tumor cell growth at 10^-5 M; method in brief: as §1
[11] = system: NCI-H322M; test: Growth inhibition of human NCI-H322M cells assessed tumor cell growth at 10^-5 M; method in brief: as §1
[12] = system: NCI-H460; test: Growth inhibition of human NCI-H460 cells assessed tumor cell growth at 10^-5 M; method in brief: as §1
[13] = system: NCI-H522; test: Growth inhibition of human NCI-H522 cells assessed tumor cell growth at 10^-5 M; method in brief: as §1
[14] = system: COLO 205; test: Growth inhibition of human COLO205 cells assessed tumor cell growth at 10^-5 M; method in brief: as §1
[15] = system: HCT-116; test: Growth inhibition of human HCT116 cells assessed tumor cell growth at 10^-5 M; method in brief: as §1
[16] = system: HCT-15; test: Growth inhibition of human HCT15 cells assessed tumor cell growth at 10^-5 M; method in brief: as §1
[17] = system: HT-29; test: Growth inhibition of human HT-29 cells assessed tumor cell growth at 10^-5 M; method in brief: as §1
[18] = system: KM12; test: Growth inhibition of human KM12 cells assessed tumor cell growth at 10^-5 M; method in brief: as §1
[19] = system: SW-620; test: Growth inhibition of human SW620 cells assessed tumor cell growth at 10^-5 M; method in brief: as §2
[20] = system: SF-268; test: Growth inhibition of human SF268 cells assessed tumor cell growth at 10^-5 M; method in brief: as §1
[21] = system: SF-295; test: Growth inhibition of human SF295 cells assessed tumor cell growth at 10^-5 M; method in brief: as §1
[22] = system: SF-539; test: Growth inhibition of human SF539 cells assessed tumor cell growth at 10^-5 M; method in brief: as §1
[23] = system: SNB-19; test: Growth inhibition of human SNB19 cells assessed tumor cell growth at 10^-5 M; method in brief: as §2
[24] = system: SNB-75; test: Growth inhibition of human SNB75 cells assessed tumor cell growth at 10^-5 M; method in brief: as §2
[25] = system: U-251; test: Growth inhibition of human U251 cells assessed tumor cell growth at 10^-5 M; method in brief: as §2
[26] = system: LOX IMVI; test: Growth inhibition of human LOXIMVI cells assessed tumor cell growth at 10^-5 M; method in brief: as §1
[27] = system: Malme-3M; test: Growth inhibition of human MALME-3M cells assessed tumor cell growth at 10^-5 M; method in brief: as §1
[28] = system: M14; test: Growth inhibition of human M14 cells assessed tumor cell growth at 10^-5 M; method in brief: as §1
[29] = system: MDA-MB-435; test: Growth inhibition of human MDA-MB-435 cells assessed tumor cell growth at 10^-5 M; method in brief: as §1
[30] = system: SK-MEL-2; test: Growth inhibition of human SK-MEL-2 cells assessed tumor cell growth at 10^-5 M; method in brief: as §1
[31] = system: SK-MEL-28; test: Growth inhibition of human SK-MEL-28 cells assessed tumor cell growth at 10^-5 M; method in brief: as §1
[32] = system: SK-MEL-5; test: Growth inhibition of human SK-MEL-5 cells assessed tumor cell growth at 10^-5 M; method in brief: as §1
[33] = system: UACC-62; test: Growth inhibition of human UACC62 cells assessed tumor cell growth at 10^-5 M; method in brief: as §2
[34] = system: IGROV-1; test: Growth inhibition of human IGROV1 cells assessed tumor cell growth at 10^-5 M; method in brief: as §1
[35] = system: OVCAR-3; test: Growth inhibition of human OVCAR3 cells assessed tumor cell growth at 10^-5 M; method in brief: as §1
[36] = system: OVCAR-4; test: Growth inhibition of human OVCAR4 cells assessed tumor cell growth at 10^-5 M; method in brief: as §1
[37] = system: OVCAR-5; test: Growth inhibition of human OVCAR5 cells assessed tumor cell growth at 10^-5 M; method in brief: as §1
[38] = system: OVCAR-8; test: Growth inhibition of human OVCAR8 cells assessed tumor cell growth at 10^-5 M; method in brief: as §1
[39] = system: NCI/ADR-RES; test: Growth inhibition of human NCI/ADR-RES cells assessed tumor cell growth at 10^-5 M; method in brief: as §1
[40] = system: SK-OV-3; test: Growth inhibition of human SKOV3 cells assessed tumor cell growth at 10^-5 M; method in brief: as §1
[41] = system: 786-0; test: Growth inhibition of human 786-0 cells assessed tumor cell growth at 10^-5 M; method in brief: as §1
[42] = system: A498; test: Growth inhibition of human A498 cells assessed tumor cell growth at 10^-5 M; method in brief: as §1
[43] = system: ACHN; test: Growth inhibition of human ACHN cells assessed tumor cell growth at 10^-5 M; method in brief: as §1
[44] = system: CAKI-1; test: Growth inhibition of human Caki1 cells assessed tumor cell growth at 10^-5 M; method in brief: as §1
[45] = system: RXF 393; test: Growth inhibition of human RXF393 cells assessed tumor cell growth at 10^-5 M; method in brief: as §1
[46] = system: SN12C; test: Growth inhibition of human SN12C cells assessed tumor cell growth at 10^-5 M; method in brief: as §1
[47] = system: TK-10; test: Growth inhibition of human TK10 cells assessed tumor cell growth at 10^-5 M; method in brief: as §2
[48] = system: UO-31; test: Growth inhibition of human UO31 cells assessed tumor cell growth at 10^-5 M; method in brief: as §2
[49] = system: PC-3; test: Growth inhibition of human PC3 cells assessed tumor cell growth at 10^-5 M; method in brief: as §1
[50] = system: DU-145; test: Growth inhibition of human DU145 cells assessed tumor cell growth at 10^-5 M; method in brief: as §1
[51] = system: MCF7; test: Growth inhibition of human MCF7 cells assessed tumor cell growth at 10^-5 M; method in brief: as §1
[52] = system: MDA-MB-231; test: Growth inhibition of human MDA-MB-231 cells assessed tumor cell growth at 10^-5 M; method in brief: as §1
[53] = Growth inhibition of human Hs 578T cells assessed tumor cell growth at 10^-5 M; method in brief: as §1
[54] = system: T47D; test: Growth inhibition of human T47D cells assessed tumor cell growth at 10^-5 M; method in brief: as §2
[55] = system: MDA-MB-468; test: Growth inhibition of human MDA-MB-468 cells assessed tumor cell growth at 10^-5 M; method in brief: as §1

## Cc1ccc(S(=O)(=O)N2C(=O)/C(=C\c3cn(S(=O)(=O)c4ccc(C)cc4)c4ccccc34)c3ccccc32)cc1
[1]
  Activity: 85.6%
[2]
  Activity: 83.9%
[3]
  Activity: 90.4%
[4]
  Activity: 92.6%
[5]
  Activity: 70.4%
[6]
  Activity: 87.4%
[7]
  Activity: 99.9%
[8]
  Activity: 80.2%
[9]
  Activity: 97.5%
[10]
  Activity: 96.5%
[11]
  Activity: 102.4%
[12]
  Activity: 93.2%
[13]
  Activity: 49.7%
[14]
  Activity: 107.3%
[15]
  Activity: 83.1%
[16]
  Activity: 97.4%
[17]
  Activity: 90%
[18]
  Activity: 103.9%
[19]
  Activity: 94.8%
[20]
  Activity: 84.9%
[21]
  Activity: 91.8%
[22]
  Activity: 88%
[23]
  Activity: 82.9%
[24]
  Activity: 40.2%
[25]
  Activity: 76.2%
[26]
  Activity: 82.3%
[27]
  Activity: 97.7%
[28]
  Activity: 100.7%
[29]
  Activity: 109.2%
[30]
  Activity: 68.1%
[31]
  Activity: 100.5%
[32]
  Activity: 98.1%
[33]
  Activity: 82.1%
[34]
  Activity: 105%
[35]
  Activity: 107.8%
[36]
  Activity: 100.5%
[37]
  Activity: 96.2%
[38]
  Activity: 76%
[39]
  Activity: 95.6%
[40]
  Activity: 81%
[41]
  Activity: 71.2%
[42]
  Activity: 96.8%
[43]
  Activity: 91.3%
[44]
  Activity: 89.6%
[45]
  Activity: 77%
[46]
  Activity: 98.9%
[47]
  Activity: 65.5%
[48]
  Activity: 77.1%
[49]
  Activity: 71.7%
[50]
  Activity: 100%
[51]
  Activity: 93.9%
[52]
  Activity: 84.2%
[53]
  Activity: 74.8%
[54]
  Activity: 94.8%
[55]
  Activity: 103.8%

## O=C1/C(=C\c2cn(Cc3ccccc3)c3ccccc23)c2ccccc2N1Cc1ccccc1
[1]
  Activity: 103.6%
[2]
  Activity: 95.2%
[3]
  Activity: 98.9%
[4]
  Activity: 76.9%
[5]
  Activity: 96.6%
[6]
  Activity: 81.6%
[7]
  Activity: 85.2%
[8]
  Activity: 90.9%
[10]
  Activity: 88.6%
[11]
  Activity: 103.8%
[12]
  Activity: 88.6%
[13]
  Activity: 31.8%
[14]
  Activity: 89.8%
[15]
  Activity: 64.7%
[16]
  Activity: 77.7%
[17]
  Activity: 90%
[18]
  Activity: 87.9%
[19]
  Activity: 97.1%
[20]
  Activity: 92.3%
[21]
  Activity: 108.8%
[22]
  Activity: 94.7%
[23]
  Activity: 106.1%
[24]
  Activity: 89.5%
[25]
  Activity: 92.9%
[26]
  Activity: 84%
[27]
  Activity: 121.4%
[28]
  Activity: 96.6%
[29]
  Activity: 110.5%
[30]
  Activity: 86.4%
[31]
  Activity: 104.8%
[32]
  Activity: 84.4%
[33]
  Activity: 82.6%
[34]
  Activity: 66.8%
[35]
  Activity: 84.3%
[36]
  Activity: 84.4%
[37]
  Activity: 106.7%
[38]
  Activity: 88.9%
[39]
  Activity: 92%
[40]
  Activity: 92.4%
[41]
  Activity: 99.1%
[42]
  Activity: 96.6%
[43]
  Activity: 85.4%
[44]
  Activity: 72%
[45]
  Activity: 73.5%
[46]
  Activity: 104%
[47]
  Activity: 85.3%
[48]
  Activity: 82.3%
[49]
  Activity: 80.8%
[50]
  Activity: 100.2%
[51]
  Activity: 3.6%
[52]
  Activity: 100.6%
[53]
  Activity: 96%
[54]
  Activity: 57%
[55]
  Activity: 46.6%
